Reference: ChEMBL document CHEMBL2062509, “Synthesis of benzo-annulated tryptanthrins and their biological properties” (Bioorg Med Chem, 2012)
Converted amounts (≈) assume the structure as drawn.

Columns and labels:
[1] = system: DU-145; assay: Cytotoxicity against human DU145 cells after 72 hrs by MTT assay; format: functional, cell-based; conditions: DU-145, 72 h
[2] = species: Bos taurus; assay: Inhibition of calf thymus DNA topoisomerase 1-mediated relaxation of supercoiled pBR322 DNA at 20 uM after 30 mins by agarose gel electrophoresis analysis
[3] = system: T47D; assay: Cytotoxicity against human T47D cells after 72 hrs by MTT assay; format: functional, cell-based
[4] = system: HEK293; assay: Cytotoxicity against human HEK293 cells after 72 hrs by MTT assay; format: cell-based; conditions: HEK293, 72 h
[5] = molecular target: DNA topoisomerase 2-alpha (Homo sapiens) (UniProt P11388); assay: Inhibition of human DNA topoisomerase 2alpha-mediated relaxation of supercoiled pBR322 DNA at 20 uM after 30 mins by agarose gel electrophoretic analysis
Method in brief: (§1)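 Human topo IIα (0.2 units) and 100 ng supercoiled pBR322, 30 min at 37 °C with or without compound in 10 mM Tris-HCl pH 7.9, 50 mM NaCl, 5 mM MgCl2, 1 mM EDTA, 1 mM ATP, 15 µg/mL BSA. Quenched with 7 mM EDTA. Resolved on 1% agarose in TAE (25 V, 4 h), ethidium-stained, supercoiled DNA quantified under UV.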

[6] = molecular target: DNA topoisomerase 2-alpha (Homo sapiens) (UniProt P11388); assay: Inhibition of human DNA topoisomerase 2alpha-mediated relaxation of supercoiled pBR322 DNA at 100 uM after 30 mins by agarose gel electrophoretic analysis; method in brief: as §1
[7] = species: Bos taurus; assay: Inhibition of calf thymus DNA topoisomerase 1-mediated relaxation of supercoiled pBR322 DNA at 100 uM after 30 mins by agarose gel electrophoresis analysis
[8] = system: HCT-15; assay: Cytotoxicity against human HCT15 cells after 72 hrs by MTT assay; format: functional, cell-based; conditions: HCT-15, 72 h
[9] = system: Mycobacterium tuberculosis; assay: Antituberculosis activity against Mycobacterium tuberculosis; format: functional
[10] = molecular target: T1, Polyunsaturated fatty acid 5-lipoxygenase (Homo sapiens, UniProt P09917); assay: Inhibition of 5-lipoxygenase
T1 sequence (P09917 whole entry): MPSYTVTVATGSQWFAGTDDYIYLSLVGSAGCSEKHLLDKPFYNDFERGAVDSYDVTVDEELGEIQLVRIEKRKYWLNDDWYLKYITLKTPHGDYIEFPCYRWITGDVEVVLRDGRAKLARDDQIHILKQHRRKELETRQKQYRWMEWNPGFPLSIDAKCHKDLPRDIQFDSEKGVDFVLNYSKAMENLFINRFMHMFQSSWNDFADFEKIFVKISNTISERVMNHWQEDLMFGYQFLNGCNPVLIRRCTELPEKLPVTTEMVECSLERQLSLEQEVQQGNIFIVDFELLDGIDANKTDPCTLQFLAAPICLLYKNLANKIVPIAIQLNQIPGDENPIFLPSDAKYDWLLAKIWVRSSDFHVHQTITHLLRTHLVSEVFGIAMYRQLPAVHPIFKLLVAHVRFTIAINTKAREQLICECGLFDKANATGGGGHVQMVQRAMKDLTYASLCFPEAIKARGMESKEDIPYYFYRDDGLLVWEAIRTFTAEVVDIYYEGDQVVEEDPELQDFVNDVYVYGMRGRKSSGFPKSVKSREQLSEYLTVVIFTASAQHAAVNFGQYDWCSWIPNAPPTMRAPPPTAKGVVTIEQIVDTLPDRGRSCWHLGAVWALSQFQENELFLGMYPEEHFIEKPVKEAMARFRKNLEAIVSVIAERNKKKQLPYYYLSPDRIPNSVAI

[11] = system: HT-1376; assay: Cytotoxicity against human HT-1376 cells; format: functional

DNA topoisomerase 2-alpha (Homo sapiens), sequence (P11388 whole entry): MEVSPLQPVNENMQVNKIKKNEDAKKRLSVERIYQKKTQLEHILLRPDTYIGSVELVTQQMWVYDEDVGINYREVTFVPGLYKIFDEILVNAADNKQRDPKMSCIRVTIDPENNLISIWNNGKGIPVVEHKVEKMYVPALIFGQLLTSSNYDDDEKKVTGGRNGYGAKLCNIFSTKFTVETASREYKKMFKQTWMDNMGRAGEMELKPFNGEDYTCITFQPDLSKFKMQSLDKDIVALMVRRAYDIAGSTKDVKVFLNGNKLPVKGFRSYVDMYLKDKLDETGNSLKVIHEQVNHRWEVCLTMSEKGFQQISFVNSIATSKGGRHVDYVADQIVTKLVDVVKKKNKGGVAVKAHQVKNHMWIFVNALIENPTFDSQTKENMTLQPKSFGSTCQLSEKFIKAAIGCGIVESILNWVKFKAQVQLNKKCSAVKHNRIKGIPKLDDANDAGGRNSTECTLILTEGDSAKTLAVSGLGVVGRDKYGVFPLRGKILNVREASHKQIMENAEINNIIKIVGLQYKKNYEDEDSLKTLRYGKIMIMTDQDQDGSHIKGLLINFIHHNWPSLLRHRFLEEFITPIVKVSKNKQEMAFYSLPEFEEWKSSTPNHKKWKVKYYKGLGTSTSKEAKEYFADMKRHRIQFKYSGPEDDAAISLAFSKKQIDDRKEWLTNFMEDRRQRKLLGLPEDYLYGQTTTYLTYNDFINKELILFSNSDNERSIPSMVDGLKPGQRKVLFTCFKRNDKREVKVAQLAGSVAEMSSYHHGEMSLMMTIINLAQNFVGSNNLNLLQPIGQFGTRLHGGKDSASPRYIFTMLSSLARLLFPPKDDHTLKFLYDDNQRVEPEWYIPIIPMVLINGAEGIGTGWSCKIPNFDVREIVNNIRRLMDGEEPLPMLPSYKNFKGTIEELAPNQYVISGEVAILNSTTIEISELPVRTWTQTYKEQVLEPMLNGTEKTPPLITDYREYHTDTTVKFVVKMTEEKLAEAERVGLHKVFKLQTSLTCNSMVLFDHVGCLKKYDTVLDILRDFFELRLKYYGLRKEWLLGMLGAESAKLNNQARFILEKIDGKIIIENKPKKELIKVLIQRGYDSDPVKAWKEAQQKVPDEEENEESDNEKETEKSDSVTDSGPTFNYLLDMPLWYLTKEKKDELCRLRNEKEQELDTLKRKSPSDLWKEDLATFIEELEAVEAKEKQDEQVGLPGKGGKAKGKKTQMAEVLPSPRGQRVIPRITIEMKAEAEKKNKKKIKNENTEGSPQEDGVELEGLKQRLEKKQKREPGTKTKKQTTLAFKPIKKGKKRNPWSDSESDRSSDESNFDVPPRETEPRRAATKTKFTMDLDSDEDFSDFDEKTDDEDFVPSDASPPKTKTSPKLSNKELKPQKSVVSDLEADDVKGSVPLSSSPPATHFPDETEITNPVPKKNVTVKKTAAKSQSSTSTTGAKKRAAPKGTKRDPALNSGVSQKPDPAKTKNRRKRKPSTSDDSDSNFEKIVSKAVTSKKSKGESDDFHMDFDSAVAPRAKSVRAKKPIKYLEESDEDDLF

Compound | IC50 [1] [µM] | inhibition [2] [%] | IC50 [3] [µM] | IC50 [4] [µM] | inhibition [5] [%] | inhibition [6] [%] | inhibition [7] [%] | IC50 [8] [µM] | MIC [9] [mg/L] | IC50 [10] [µM] | Activity [11] [µM]
O=C1c2ccc3ccccc3c2-n2c1nc1cc3ccccc3cc1c2=O | 32.3 | 3.5 | 34.9 | 20.3 | 19.1 | 53.5 | 84.1 | 24 | – | – | –
COc1cccc2c1C(=O)c1c(O)c3c(c(O)c1C2=O)C[C@@](O)(C(=O)CO)C[C@@H]3O[C@H]1C[C@H](N)[C@H](O)[C@H](C)O1 [DOXORUBICIN] | – | – | 1.82 | 1 | – | – | – | 1.76 | – | – | –
O=C1c2cc3ccccc3cc2-n2c1nc1ccccc1c2=O | 17.8 | 5.4 | 21.5 | 10.7 | 5.95 | 75.9 | 69.6 | 6.15 | – | – | –
O=C1c2cc3ccccc3cc2-n2c1nc1cc3ccccc3cc1c2=O | 26.1 | 3.6 | 25.7 | 2.31 | – | 12.6 | 41.9 | 26.2 | – | – | –
COc1cc([C@@H]2c3cc4c(cc3[C@@H](O[C@@H]3O[C@@H]5CO[C@@H](C)O[C@H]5[C@H](O)[C@H]3O)[C@H]3COC(=O)[C@H]23)OCO4)cc(OC)c1O [ETOPOSIDE] | 1.42 | – | 1.21 | 0.41 | – | – | – | 0.28 | – | – | –
O=C1c2ccccc2-n2c1nc1cc3ccccc3cc1c2=O [BENZO[K]TRYPTANTHRIN] | 26 | – | 23.1 | 31.5 | – | 16 | 18.8 | 25.8 | – | – | –
O=C1c2ccccc2-n2c1nc1ccccc1c2=O [TRYPTANTHRIN] | 6.22 | 4.09 | 14.3 | 4.11 | – | 4.54 | 68.4 | 8.49 | 10 (≈ 40.3 µM) | 0.15 | 10
O=C1c2c(ccc3ccccc23)-n2c1nc1ccccc1c2=O | 27.7 | 4.9 | 31.3 | 25.7 | – | 8.13 | 47.8 | 24.7 | – | – | –
O=C1c2c(ccc3ccccc23)-n2c1nc1cc3ccccc3cc1c2=O | 34 | 3.8 | 25.2 | 24.2 | 5.83 | 71.3 | 39.1 | 32.8 | – | – | –
CC[C@@]1(O)C(=O)OCc2c1cc1n(c2=O)Cc2cc3ccccc3nc2-1 [CAMPTOTHECIN] | 9.29 | 26.3 | 9.17 | 7.94 | – | – | 63.1 | 9.92 | – | – | –
O=C1c2ccc3ccccc3c2-n2c1nc1ccccc1c2=O | 21.4 | 4.1 | 22.8 | 22.1 | – | 14 | 53.4 | 12.6 | – | – | –
